Source: ChEMBL document CHEMBL1134546, “Structure-based design, synthesis, and biological evaluation of conformationally restricted novel 2-alkylthio-6-[1-(2,6-difluorophenyl)alkyl]-3,4-dihydro-5-alkylpyrimidin-4(3H)-ones as non-nucleoside inhibitors of HIV-1 reverse transcriptase” (J Med Chem, 2001)
pEC50, pIC50: −log10 of the molar value.

What was measured:
[1] = tested on: Human immunodeficiency virus 1; assay: Effective concentration against HIV-1 induced cytopathogenicity in MT-4 cells; type: functional, organism-based, MT4
In short: (§1)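 MT-4 cells (1 × 10⁴/well) incubated with serial compound dilutions (200 mM DMSO stock diluted in medium), with or without HIV-1 IIIB (100 CCID₅₀/well), 4 days at 37 °C in RPMI 1640 with 10% FCS. Viable cells counted by MTT. CC₅₀ from mock-infected cells and EC₅₀ as 50% protection from virus-induced cytopathicity, run in parallel. Mean of at least two experiments.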

[2] = tested on: MT4; assay: Cytotoxicity against MT-4 cells.; type: functional, Homo sapiens; in short: as §1
[3] = tested on: MT4; assay: CC50/EC50 ratio of the compound; type: functional
In short: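 Selectivity index, calculated as CC₅₀/EC₅₀. Both values come from the parallel MTT readout in mock-infected and HIV-1 IIIB-infected MT-4 cells (4-day incubation at 37 °C).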

[4] = target: Human immunodeficiency virus type 1 reverse transcriptase (Human immunodeficiency virus 1, UniProt Q72547); assay: Inhibitory activity against HIV-1 recombinant reverse transcriptase.
[5] = tested on: Human immunodeficiency virus 1; assay: Anti-HIV-1 activity determined as dose required to reduce p24 antigen levels.; type: functional
[6] = tested on: MT4; assay: Anti-HIV-1 activity against WTIIIB HIV-1 strain in MT-4 cells; type: functional, cell-based; conditions: Homo sapiens
[7] = tested on: MT4; assay: Anti-HIV-1 activity against Y181C HIV-1 strain in MT-4 cells; type: functional, cell-based; conditions: Homo sapiens
[8] = Y181C/WTIIIB ratio of the compound; type: functional
In short: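 Fold resistance, given as the EC₅₀ against Y181C mutant HIV-1 divided by the EC₅₀ against wild-type IIIB. Each EC₅₀ is the dose giving 50% protection of MT-4 cells from virus-induced cytopathicity, read by MTT.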

[9] = Human immunodeficiency virus 1, MT4

Structure (SMILES) | pEC50 [1, 9] | CC50 ([2]; Homo sapiens, MT4) [nM] | Selectivity index [3] | pIC50 [4] | other results
CCC(c1cc(O)nc(SC2CCCCC2)n1)c1c(Cl)cccc1Cl (stereo not drawn) | 5.44 | > 200000 | >55.5 |  | 
Cc1c(C(C)c2c(F)cccc2F)nc(SC2CCCC2)[nH]c1=O (stereo in doubt; [+]3w) |  | > 200000 | >100000 | 8.10 | pEC50 ([1]; mt4): 8.70
CCC(C)Sc1nc(O)c(C)c(Cc2c(F)cccc2F)n1 (stereo not drawn) | 7.30 | > 200000 | >4000 |  | 
CC(c1cc(=O)[nH]c(SC2CCCC2)n1)c1c(F)cccc1F (stereo not drawn) | 7.52 | > 200000 | >6666 | 7.30 | EC90 [5]: 15 nM; EC99 [5]: 0.035 µM; EC99.9 [5]: 0.09 µM
CSc1nc(O)cc(C(C)c2c(F)cccc2F)n1 (stereo not drawn) | 6.74 | 20800 | 115 | 6.70 | 
Cc1c(O)nc(SC(C)C)nc1C(C)c1c(F)cccc1F (stereo not drawn) | 8.15 | > 200000 | >28570 | 7.72 | 
CCC(c1ccccc1)c1cc(O)nc(SC2CCCCC2)n1 (stereo not drawn) | 5.89 | > 200000 | >154 | 5.43 | 
CC(C)Sc1nc(O)cc(C(C)c2c(Cl)cccc2Cl)n1 (stereo not drawn) | 5.92 | 117000 | 97.5 |  | 
CCC(c1cc(O)nc(SC(C)C)n1)c1c(Cl)cccc1Cl (stereo not drawn) | 6.40 | > 200000 | >500 |  | 
CC(c1cc(O)nc(SC2CCCCC2)n1)c1c(Cl)cccc1Cl (stereo not drawn) | 5.54 | > 200000 | >69 |  | 
CCC(c1ccccc1)c1cc(O)nc(SC(C)C)n1 (stereo not drawn) | 6.10 | 200000 | 250 | 5.64 | 
CCOCn1c(Cc2ccccc2)c(C(C)C)c(=O)[nH]c1=O [EMIVIRINE] | 7.52 |  | 6666 |  | EC90 [5]: 14 nM; EC99 [5]: 0.041 µM; EC99.9 [5]: 0.082 µM
CC(c1ccccc1)c1cc(O)nc(SC2CCCCC2)n1 (stereo not drawn) | 6.22 | 149000 | 248 |  | 
Cc1c(C(C)c2c(F)cccc2F)nc(SC2CCCC2)[nH]c1=O (stereo in doubt; [-]3w) |  |  | >286 | 6.00 | pEC50 ([1]; mt4): 7.15; CC50 [2]: 200000 nM
CCC(c1cc(O)nc(SC2CCCC2)n1)c1cccc2ccccc12 (stereo not drawn) | 5.52 | 51000 | 17 |  | 
CCC(c1cc(O)nc(SC2CCCCC2)n1)c1cccc2ccccc12 (stereo not drawn) | 6.74 | 16900 | 94 | 5.85 | 
CCC(c1ccccc1)c1cc(O)nc(SC2CCCC2)n1 (stereo not drawn) | 6.00 | > 200000 | >200 | < 5.00 | 
Cc1c(O)nc(SCC(C)C)nc1C(C)c1c(F)cccc1F (stereo not drawn) | 8.00 | > 200000 | >20000 |  | 
Cc1ccnc2c1NC(=O)c1cccnc1N2C1CC1 [NEVIRAPINE] |  |  |  |  | pEC50 [6]: 6.43; pEC50 [7]: < 4.52
CCCCSc1nc(O)cc(C(C)c2c(F)cccc2F)n1 (stereo not drawn) | 7.15 | > 200000 | 2857 |  | 
CCC(C)Sc1nc(O)c(C)c(C(C)c2c(F)cccc2F)n1 (stereo not drawn) | 7.52 | > 200000 | 6666 | 7.70 | pEC50 [6]: 7.70; pEC50 [7]: 6.52; Fold resistance [8]: 15
CC(C)Sc1nc(O)cc(C(C)c2cccc3ccccc23)n1 (stereo not drawn) | 5.96 | 119000 | 108 | 5.24 | 
CC(C)Sc1nc(O)cc(C(C)c2c(F)cccc2F)n1 (stereo not drawn) | 7.30 | 167000 | 3340 |  | EC90 [5]: 42 nM; EC99 [5]: 0.083 µM; EC99.9 [5]: 0.19 µM
CCC(C)Sc1nc(O)cc(C(C)c2ccccc2)n1 (stereo not drawn) | 6.64 | 200000 | 870 |  | 

Structure (SMILES) | pEC50 [1, 9] | CC50 ([2]; Homo sapiens, MT4) [nM] | Selectivity index [3] | pIC50 [4] | other results
CCC(C)Sc1nc(O)cc(C(CC)c2ccccc2)n1 (stereo not drawn) | 6.40 | > 200000 | >500 |  | 
CC(c1cc(O)nc(SC2CCCC2)n1)c1cccc2ccccc12 (stereo not drawn) | 6.30 | 93000 | 186 | 6.40 | 
CCC(c1cc(O)nc(SC2CCCCC2)n1)c1c(F)cccc1F (stereo not drawn) | 7.30 | > 200000 | 2600 |  | 
Cc1c(C(C)c2c(F)cccc2F)nc(SC2CCCC2)[nH]c1=O (stereo in doubt; 3w) |  |  | >33333 | 8.30 | EC90 [5]: 6 nM; EC99 [5]: 0.015 µM; EC99.9 [5]: 0.033 µM; pEC50 ([1]; mt4): 8.22
CC(C)CSc1nc(O)cc(C(C)c2c(F)cccc2F)n1 (stereo not drawn) | 7.30 | > 200000 | >4000 |  | 
CC(c1ccccc1)c1cc(O)nc(SC2CCCC2)n1 (stereo not drawn) | 6.22 | 159000 | 333 | 5.68 | 
CCC(C)Sc1nc(O)cc(C(C)c2c(F)cccc2F)n1 (stereo not drawn) | 7.52 | > 200000 | >6666 |  | 
Cc1c(O)nc(SC2CCCCC2)nc1C(C)c1c(F)cccc1F (stereo not drawn) | 7.74 | > 200000 | >11111 |  | 
Cc1c(Cc2c(F)cccc2F)nc(SC(C)C)[nH]c1=O | 7.30 |  | >4000 |  | EC90 [5]: 26 nM; EC99 [5]: 0.065 µM; EC99.9 [5]: 0.15 µM
CCC(c1cc(O)nc(SC(C)C)n1)c1cccc2ccccc12 (stereo not drawn) | 5.82 | 50000 | 33.3 | 6.10 | 
CCCCSc1nc(O)c(C)c(C(C)c2c(F)cccc2F)n1 (stereo not drawn) | 8.10 | 112000 | 14000 |  | 
O=c1cc(Cc2c(F)cccc2F)nc(SC2CCCC2)[nH]1 | 7.10 |  | >2500 |  | EC90 [5]: 80 nM; EC99 [5]: 0.15 µM; EC99.9 [5]: 0.3 µM
CC(c1cc(O)nc(SC2CCCCC2)n1)c1c(F)cccc1F (stereo not drawn) | 6.80 | > 200000 | >1250 |  | 
CC(C)Sc1nc(O)cc(C(C)c2ccccc2)n1 (stereo not drawn) | 6.05 | > 200000 | >222 | 5.64 | 
CCC(c1cc(O)nc(SC(C)C)n1)c1c(F)cccc1F (stereo not drawn) | 7.10 | 70000 | 875 |  | EC90 [5]: 15 nM; EC99 [5]: 0.035 µM; EC99.9 [5]: 0.09 µM
CC(c1cc(O)nc(SC2CCCCC2)n1)c1cccc2ccccc12 (stereo not drawn) | 6.85 | 45000 | 321.4 | 5.59 | 
O=C1Nc2ccc(Cl)cc2[C@@](C#CC2CC2)(C(F)(F)F)O1 [EFAVIRENZ] |  |  |  |  | pEC50 [6]: 8.40; pEC50 [7]: 7.60; Fold resistance [8]: 6
CCC(c1cc(O)nc(SC2CCCC2)n1)c1c(Cl)cccc1Cl (stereo not drawn) | 6.00 | 23400 | 23.4 |  | 
CCC(c1cc(O)nc(SC2CCCC2)n1)c1c(F)cccc1F (stereo not drawn) | 6.82 | > 200000 | 1333 |  | EC90 [5]: 80 nM; EC99 [5]: 0.15 µM; EC99.9 [5]: 0.3 µM
CSc1nc(O)c(C)c(C(C)c2c(F)cccc2F)n1 (stereo not drawn) | 7.40 | > 200000 | >5000 | 7.70 | pEC50 [6]: 7.43; pEC50 [7]: < 5.00; Fold resistance [8]: > 270
CC(c1cc(O)nc(SC2CCCC2)n1)c1c(Cl)cccc1Cl (stereo not drawn) | 6.00 | 78300 | 78.3 |  | 
Cc1c(Cc2c(F)cccc2F)nc(SC2CCCC2)[nH]c1=O | 7.10 |  | >2500 |  | EC90 [5]: 40 nM; EC99 [5]: 0.075 µM; EC99.9 [5]: 0.15 µM; pEC50 [6]: 7.40; pEC50 [7]: 5.92; Fold resistance [8]: 30
CC(C)Sc1nc(Cc2c(F)cccc2F)cc(=O)[nH]1 | 7.30 |  | >4000 |  | EC90 [5]: 42 nM; EC99 [5]: 0.083 µM; EC99.9 [5]: 0.19 µM
CCC(C)Sc1nc(O)cc(Cc2c(F)cccc2F)n1 (stereo not drawn) | 7.40 |  | >5000 |  | 
